Source: ChEMBL document CHEMBL1141109, “Synthesis of an estrogen receptor beta-selective radioligand: 5-[18F]fluoro-(2R,3S)-2,3-bis(4-hydroxyphenyl)pentanenitrile and comparison of in vivo distribution with 16alpha-[18F]fluoro-17beta-estradiol” (J Med Chem, 2005)

Experiments:
[1] = Biodistribution of [18F]-FES in beta estrogen receptor knock out mouse bone after 30 min(n=2); mice in nonestrus stage; assay type: ADME, organism-based, Bone element; conditions: in vivo, 0.5 h
Procedure, shortened: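 Female βERKO mice on estrogen-free chow were staged by vaginal smear and used in a nonestrus (diestrus) stage. Each received 13 µCi [18F]FES in 100 µL 10% ethanol/saline and was sacrificed at 30 min (n = 2). Uptake is given as %ID/g ± SD.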

[2] = Biodistribution of [18F]FES in alpha estrogen receptor knock out mouse ovaries after 2 h; (n=3); assay type: ADME, organism-based, Female gonad; conditions: in vivo
Procedure, shortened: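 Female αERKO mice were rested 48 h after shipping and fed estrogen-free chow. They were staged by daily vaginal smears and studied in diestrus. Each received 13 µCi [18F]FES in 100 µL 10% ethanol/saline and was sacrificed at 30 min, 1 h or 2 h (n = 3 per time). Tissue uptake is given as %ID/g ± SD.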

[3] = Biodistribution of [18F]FES in beta estrogen receptor knock out mouse bone after 30 min; (n=3); assay type: ADME, organism-based, Bone element; conditions: in vivo, 0.5 h
[4] = Biodistribution of [18F]FEDPN in beta estrogen receptor knock out mouse fat after 1 h; (n=3); assay type: ADME, organism-based, Adipose tissue; conditions: in vivo
Procedure, shortened: (§1)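 αERKO and βERKO mice, staged by daily vaginal smears and kept on estrogen-free chow, were studied in a nonestrous stage. Each mouse received 11 μCi of tracer in 130 μL of 10% ethanol/saline. Mice were killed at 30 min, 1 h or 2 h (n = 3 each). Organs were removed, blotted, weighed and gamma-counted against an injectate standard. Uptake is given as %ID/g ± SD.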

[5] = Biodistribution of [18F]FEDPN in beta estrogen receptor knock out mouse bone after 2 h; (n=3); assay type: ADME, organism-based, Bone element; conditions: in vivo; procedure, shortened: as §1
[6] = Biodistribution of [18F]FEDPN in rat lung after 2 h when given in tail vein; (n=5); assay type: ADME, organism-based; conditions: in vivo, iv
Procedure, shortened: (§2)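 Immature female Sprague–Dawley rats (<25 days old) under isoflurane/O2 got 20 µCi tracer in 150 µL 20% ethanol/saline by tail vein. […] Rats were killed at 30 min, 1 h or 2 h. Organs were blotted, weighed and gamma-counted against an injectate standard. Data are %ID/g ± SD, five rats per point.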

[7] = Biodistribution of [18F]-FEDPN in rat heart after 1 hr when given in tail vein; (n=5); assay type: ADME, organism-based; conditions: in vivo, iv
Procedure, shortened: (§3)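 Immature female Sprague–Dawley rats (<25 days old) anesthetized with isoflurane/O2. Given 20 µCi tracer by tail vein in 150 µL of 20% ethanol/saline. […] Killed at 30 min, 1 h or 2 h. Blood and organs blotted, weighed and gamma-counted against a standard dilution of the injectate. Reported as %ID/g ± SD, n=5.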

[8] = Biodistribution of [18F]-FEDPN in rat kidney after 1 hr when given in tail vein; (n=5); assay type: ADME, organism-based; conditions: in vivo, iv; procedure, shortened: as §3
[9] = Biodistribution of [18F]-FEDPN in rat uterus after 1 hr block when given in tail vein; (n=5); assay type: ADME, organism-based; conditions: in vivo, iv; procedure, shortened: as §3
[10] = Biodistribution of [18F]FEDPN in rat ovaries after 1 h block when given in tail vein; (n=5); assay type: ADME, organism-based, Female gonad; conditions: in vivo, iv; procedure, shortened: as §2
[11] = Biodistribution of [18F]FEDPN in beta estrogen receptor knock out mouse liver after 2 h; (n=3); assay type: ADME, organism-based; conditions: in vivo; procedure, shortened: as §1
[12] = Biodistribution of [18F]FEDPN in beta estrogen receptor knock out mouse kidney after 1 h; (n=3); assay type: ADME, organism-based; conditions: in vivo; procedure, shortened: as §1

Row | Biodistribution [1] [%ID/g] | Biodistribution [2] [%ID/g] | Biodistribution [3] [%ID/g] | Biodistribution [4] [%ID/g] | Biodistribution [5] [%ID/g] | Biodistribution [6] [%ID/g] | Biodistribution [7] [%ID/g] | Biodistribution [8] [%ID/g] | Biodistribution [9] [%ID/g] | Biodistribution [10] [%ID/g] | Biodistribution [11] [%ID/g] | Biodistribution [12] [%ID/g] | SMILES
1 | 1.26 | 0.18 | 1.28 |  |  |  |  |  |  |  |  |  | C[C@]12CC[C@@H]3c4ccc(O)cc4CC[C@H]3[C@@H]1C[C@@H](F)[C@@H]2O [FLUOROESTRADIOL]
2 |  |  |  | 0.33 | 5.15 | 0.19 | 0.29 | 1.75 | 0.34 | 0.26 | 2.04 | 2.42 | N#C[C@H](c1ccc(O)cc1)[C@@H](CCF)c1ccc(O)cc1
